Bioassay records as filed in PubChem.
Only some compounds are listed: those with a hit (about 2.9% of all), similar ones and a draw of the others.
TRPC4 act: opens the mouse TRPC4 cation channel. B-score at 10 µM. 310,000 compounds, 0.49% hits. Q9QUQ5. HEK293 TRPC4beta/mu-opioid, Fluo4 calcium fluorescence; active compounds read high;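 active = B-score above 5 SD of library B-scores, and initial fluorescence ratio not above library mean plus 5 SD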;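 also: positive B-score marks a calcium rise read as TRPC4 activation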
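Test system: HEK293 cells stably co-expressing mouse TRPC4beta and mu-opioid receptor | Schedule: Fluo4 dye loading 45 min at room temperature, 110 s recording | Measured by: Kinetic Fluo4 calcium fluorescence, 5 s baseline at 1 Hz | Evaluation: B score of integrated ratio | Controls: Buffer (low) and maximal DAMGO (high)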
TRPC4 potent: TRPC4 (mouse) allosteric potentiation; HEK293 TRPC4beta/mu-opioid, DAMGO EC20, Fluo-4 Ca2+ flux; active compounds read high; B-score at 10 µM; 310,000 compounds, 0.42% hits; AID 2227;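 active = B-score of calcium response area above 5 SD of library B-scores, with initial fluorescence ratio within 5 SD of library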
Kir21 block: blocks the mouse Kir2.1 inward-rectifier potassium channel. 310,000 compounds, 0.85% hits. P35561. B-score at 10 µM. HEK293-Kir2.1, FluxOR thallium flux fluorescence; active compounds read low;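 active = fluorescence ratio B-score at or below minus 3 SD of library scores, with starting-brightness B-score within 2 SD, cut at about -4.2 in these data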;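 also: channel flux triggered by added potassium and thallium sulfate stimulus; B-score of peak minus minimum fluorescence over baseline after thallium stimulus; more negative B-score means stronger Kir2.1 block with less thallium influx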
TRPC6 act: activates the mouse TRPC6 cation channel. HEK293-TRPC6 membrane potential dye fluorescence; active compounds read high. B-score at 10 µM. 310,000 compounds, 0.13% hits. AID 2550;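 active = B-score of the integrated fluorescence ratio above library mean plus 3 SD, and starting fluorescence ratio within library mean plus 5 SD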;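 also: higher score means more depolarization so channel activation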
Target sequence (Q61143 whole entry, looked up): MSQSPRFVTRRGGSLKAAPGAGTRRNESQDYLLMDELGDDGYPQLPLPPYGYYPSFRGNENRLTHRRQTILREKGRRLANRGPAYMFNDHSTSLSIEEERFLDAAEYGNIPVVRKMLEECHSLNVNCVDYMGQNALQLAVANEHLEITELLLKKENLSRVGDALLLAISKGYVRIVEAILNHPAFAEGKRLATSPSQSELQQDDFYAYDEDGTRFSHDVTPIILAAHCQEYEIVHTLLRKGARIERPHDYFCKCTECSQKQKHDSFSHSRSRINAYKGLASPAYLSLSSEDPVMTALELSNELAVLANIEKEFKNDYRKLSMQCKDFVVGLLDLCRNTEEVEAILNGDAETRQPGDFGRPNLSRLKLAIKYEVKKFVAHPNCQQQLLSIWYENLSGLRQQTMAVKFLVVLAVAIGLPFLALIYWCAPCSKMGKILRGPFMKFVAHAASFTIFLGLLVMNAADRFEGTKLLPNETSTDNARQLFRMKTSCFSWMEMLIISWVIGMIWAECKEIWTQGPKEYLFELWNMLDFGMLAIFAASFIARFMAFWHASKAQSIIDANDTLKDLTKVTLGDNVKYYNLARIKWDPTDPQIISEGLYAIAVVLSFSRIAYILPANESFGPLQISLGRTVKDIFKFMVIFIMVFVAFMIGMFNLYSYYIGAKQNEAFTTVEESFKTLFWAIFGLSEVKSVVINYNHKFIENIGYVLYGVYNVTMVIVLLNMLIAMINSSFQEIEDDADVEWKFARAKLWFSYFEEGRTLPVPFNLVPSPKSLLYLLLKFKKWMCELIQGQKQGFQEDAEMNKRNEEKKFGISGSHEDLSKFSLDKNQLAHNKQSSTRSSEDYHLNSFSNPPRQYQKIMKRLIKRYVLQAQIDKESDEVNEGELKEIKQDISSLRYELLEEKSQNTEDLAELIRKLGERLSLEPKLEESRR
TRPC6 inh: mouse TRPC6 channel inhibition. Q61143. HEK293-TRPC6, membrane potential dye, ACh-evoked depolarization; active compounds read low. B-score at 10 µM. 310,000 compounds, 1.1% hits;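 active = B-score under library mean minus 3 SD, initial fluorescence not abnormally high, positive integrated signal ratio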;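 also: B-score derived from integrated fluorescence ratio over the kinetic read; more negative B-score means stronger inhibition of depolarization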
TRPC4 block: blocks the mouse TRPC4 cation channel. 300,000 compounds, 0.39% hits. HEK293 TRPC4beta/mu-opioid, DAMGO-evoked Fluo4 calcium flux; active compounds read low. B-score at 10 µM. AID 2247. Q9QUQ5;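 active = B-score over 3 SD under the library average, no early fluorescence shift, positive overall ratio signal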
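Signal: kinetic Fluo4 fluorescence imaging of calcium influx. Material: stable TRPC4beta/mu-opioid receptor HEK293 cells. Probe or stimulus: DAMGO in two steps, submaximal then maximal.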
Hits are given with their value; . = inactive.

SMILES	TRPC4 act	TRPC4 potent	Kir21 block	TRPC6 act	TRPC6 inh	TRPC4 block
Cc1nnc(OCc2nc3ccccc3n2C)c2ccccc12	.	.	-4.7	.	.	.
CSc1ccccc1C(=O)NCC(c1ccco1)N(C)C (stereo not given)	.	.	.	.	.	.
CN(C)CCCNC(=O)c1ccccn1	.	.	.	.	.	.
OCCN1CCN(CCCN2c3ccccc3Sc3ccc(Cl)cc32)CC1	.	.	-5.59	.	.	.
Fc1ccc(-c2nnc(Cc3ccc(Cl)cc3)o2)cc1	.	.	.	.	.	.
CCOc1ccc(CC(=O)N/N=C(\C)c2cccnc2)cc1	.	.	.	.	.	.
CC(=O)c1ccc(N2CCN(CC(O)COC(c3ccccc3)c3ccccc3C)CC2)cc1 (stereo not given)	.	12	.	.	.	.
COc1ccc(CCC(=O)NCC(=O)OCc2ccccc2)cc1	.	.	.	.	.	.
S=C(Nc1ccc(Cl)cc1)NC1CC2CCC(C1)N2Cc1ccccc1 (stereo not given)	.	.	-4.7	.	.	.
O=C(O)CC1SC(=O)N(CC(=O)c2ccccc2)C1=O (stereo not given)	.	.	.	.	.	.
O=C(CSc1ncn[nH]1)Nc1ccccc1Sc1ccc(Cl)cc1	.	.	-4.7	.	.	.
CCCn1cc(SCC(=O)NCc2ccc3c(c2)OCO3)c2ccccc21	.	.	.	.	.	.
O=C(NCCc1ccccn1)c1ccc(OC2CCN(CCc3ccccc3)CC2)cc1	66	.	.	.	.	.
NS(=O)(=O)c1ccc(CCNC/C=C/c2ccccc2)cc1	.	.	.	.	.	.
O=C(NNC(=S)NC(=O)c1sc2ccccc2c1Cl)c1ccc(Cl)cc1	.	56	.	.	.	.
OC(COCc1ccc(Cl)cc1)CN1CCN(CC(O)COCc2ccc(Cl)cc2)CC1 (stereo not given)	.	.	-4.9	.	.	.
O=S(=O)(c1ccc(-n2cnnn2)cc1)N1CCC(N2CCCCC2)CC1	.	12	.	.	.	.
Cc1csc(CN(C)C(=O)CC2C(=O)NCCN2Cc2ccc(F)cc2Cl)n1 (stereo not given)	.	.	.	.	.	.
CN1CCN(C2=Cc3ccccc3Sc3cc(F)c(F)cc32)CC1	.	.	-4.41	.	.	.
Cc1cnc(C(=O)Nc2cc(S(=O)(=O)N3CCOCC3)ccc2N2CCN(C)CC2)cn1	.	11	.	.	.	.
Cc1csc(CN(C)C(=O)CC2C(=O)NCCN2Cc2ccc(Cl)c(F)c2)n1 (stereo not given)	.	12	.	.	.	.
O=C(NCC1COCCO1)c1ccc(OC2CCN(CCc3ccccc3)CC2)cc1 (stereo not given)	.	.	.	.	.	.
C/C(=N\NC(=O)c1ccncc1)c1cccc(NC(=O)c2ccc(C(C)(C)C)cc2)c1	.	.	.	.	.	.
Clc1ccc(CN2C3=NCCN3c3ccccc32)cc1	.	.	.	.	.	-6
Cc1ccc(C)c(NC(=S)NCCc2ccc(F)cc2)c1	.	.	-4.5	.	.	.
SMILES	TRPC4 act	TRPC4 potent	Kir21 block	TRPC6 act	TRPC6 inh	TRPC4 block
O=C1NC(c2ccccc2)=C(c2nc3ccccc3s2)C(c2ccc(F)cc2)N1 (stereo not given)	.	11	.	.	.	.
CCOc1cc(O)c(-c2[nH]ncc2-c2nc(C)cs2)cc1CC	.	20	.	.	.	.
COc1ccccc1N1CCN(C(=O)c2cc(C(C)(C)C)oc2C)CC1	.	.	.	.	.	.
COc1ccc(C(=O)NC2CCN(CC(=O)NC3CCCCC3)CC2)cc1	.	.	.	.	.	-6
CCCCCc1c(O)nc(SCCN(CC)CC)[nH]c1=O	46	.	.	.	.	.
O=C(CN1CCN(Cc2ccc(Cl)cc2)C1=O)NCCCN1CCOCC1	.	.	.	.	.	.
CCN1CCN(C(=O)Cn2nc(-c3ccc(Cl)cc3)ccc2=O)CC1	.	.	.	.	.	.
COc1ccc(C=O)cc1CSc1nnc(COc2cccc3cccnc23)o1	.	.	-4.9	.	.	.
Cc1ccc(S(=O)(=O)Nc2cccc(C(=O)NCC(c3ccco3)N(C)C)c2)cc1F (stereo not given)	.	.	.	.	.	.
COC(=O)c1cnc(Oc2c(Cl)cc(N)cc2Cl)cc1C(F)(F)F	.	22	.	.	.	.
OCCC1CN(Cc2cccn2-c2cccnc2)CCN1CCc1ccccc1 (stereo not given)	.	.	.	.	.	-5
CCc1ccc(O)c(CNCCNCc2cc(CC)ccc2O)c1	.	.	-11	.	.	.
C/C(=N\NC(=O)c1cccc(S(=O)(=O)N2CCOCC2)c1)c1ccc(OCC(=O)N(C)C)cc1	.	.	.	.	.	.
COc1ccc(-n2c(SCC(=O)Nc3cc(C(=O)O)ccc3C)nc3ccccc3c2=O)cc1Cl	.	.	.	.	.	.
O=C(NC1CCC(O)CC1)c1ccc(-c2ccc([N+](=O)[O-])cc2)o1 (stereo not given)	.	.	.	.	.	.
COC(=O)c1cccc(Nc2c3c(nc4ccccc24)CCC3)c1	.	.	.	.	.	-7
CCOc1ccc(-c2cc(NC(=O)c3c(F)cccc3F)c(C(=O)O)s2)cc1	.	.	.	.	.	-5
Cn1c2ccccc2c(=O)c2ccc(C#CC3(N)CCCCC3)cc21	.	.	.	.	-8.6	.
COc1ccc(S(=O)(=O)n2cccc2)cc1	.	.	.	.	.	.
